Target: T1, Aromatase (Homo sapiens, UniProt P11511)
T1 sequence (P11511 whole entry): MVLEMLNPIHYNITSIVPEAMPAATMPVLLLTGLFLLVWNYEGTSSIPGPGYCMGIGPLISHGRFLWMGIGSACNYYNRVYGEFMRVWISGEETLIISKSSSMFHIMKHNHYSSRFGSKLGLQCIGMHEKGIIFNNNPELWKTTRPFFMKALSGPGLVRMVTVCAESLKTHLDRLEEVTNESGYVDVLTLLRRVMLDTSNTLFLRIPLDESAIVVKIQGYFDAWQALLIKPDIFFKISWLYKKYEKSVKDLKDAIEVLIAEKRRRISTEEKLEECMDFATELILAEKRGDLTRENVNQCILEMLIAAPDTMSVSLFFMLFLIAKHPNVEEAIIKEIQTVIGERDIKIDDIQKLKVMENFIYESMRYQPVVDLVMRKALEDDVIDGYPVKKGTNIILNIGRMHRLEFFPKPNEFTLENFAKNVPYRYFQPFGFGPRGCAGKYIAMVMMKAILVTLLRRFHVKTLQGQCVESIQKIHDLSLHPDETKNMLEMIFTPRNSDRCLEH
Test: Inhibition of CYP450 aromatase activity in SK-BR-3 cells
Summary of the method: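 Tritium water release assay in intact SK-BR-3 cells. Cells were treated 24 h with compound or 0.1% DMSO vehicle, then the medium was changed and cells were given 100 nM [1β-3H]-androstenedione for 3 h. Protein was precipitated with TCA and the medium chloroform- and charcoal-extracted. Released 3H2O was counted and expressed per million cells (DNA assay). IC50 came from nonlinear regression on five concentrations in triplicate.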

| IC50 [µM] | Structure (SMILES) |
| --- | --- |
| > 25 | COc1cc([N+](=O)[O-])ccc1NS(C)(=O)=O [N-(2-methoxy-4-nitrophenyl)methanesulfonamide] |
| > 25 | COc1cc([N+](=O)[O-])ccc1N(C)S(C)(=O)=O [N-methyl-N-(2-methoxy-4-nitrophenyl)methanesulfonamide] |

— BindingDB's records for doi:10.1021/jm051126f (The Ohio State University, 2006)
